Measurements taken from ChEMBL document CHEMBL3808328, “Caged xanthones: Potent inhibitors of global predominant MRSA USA300” (Bioorg Med Chem Lett, 2016).
Values after ≈ are worked out from the molar mass of the structure shown. Active and inactive are the calls of the source. The calls are words filed in the database; no cut-off is given here.

Columns and labels:
[1] = system: Staphylococcus aureus; experiment: Antibacterial activity against methicillin-susceptible Staphylococcus aureus ATCC 29213 assessed as growth inhibition after 18 to 20 hrs by microdilution assay; type: functional
Outline: (§1)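 Broth microdilution gives both MIC and MBC. Each compound is serially 2-fold diluted starting from its stock concentration.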

[2] = system: Staphylococcus aureus; experiment: Antibacterial activity against methicillin-resistant Staphylococcus aureus USA300 SF8300 assessed as zone of inhibition at 30 ug after 18 hrs by disk diffusion method; type: functional; conditions: USA300 SF8300, 18 h, read-out: DIZ
Outline: (§2)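 Disk diffusion on 6 mm paper disks, with methicillin-susceptible S. aureus ATCC 25923 as the control strain alongside MRSA USA300 SF8300. The read-out is the diameter of the complete inhibition zone, averaged over at least three independent experiments and reported with standard errors. A 6 mm zone means no growth inhibition.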

[3] = system: Staphylococcus aureus; experiment: Antibacterial activity against methicillin-resistant Staphylococcus aureus USA300 SF8300 assessed as growth inhibition after 18 to 20 hrs by microdilution assay; type: functional
Outline: (§3)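 Broth microdilution to find MIC and MBC against MRSA USA300 SF8300. Each compound was serially 2-fold diluted starting from its stock concentration.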

[4] = system: A549; experiment: Cytotoxicity against human A549 cells assessed as change in cell morphology at 12.5 to 25 uM after 10 mins to 2 hrs by microscopic analysis; type: cell-based; conditions: a549, 25 µM
[5] = system: Staphylococcus aureus; experiment: Effect on methicillin-susceptible Staphylococcus aureus RF122 growth at >= MIC after 2 hrs; type: organism-based
[6] = system: HEK293; experiment: Cytotoxicity against human HEK293 cells assessed as change in cell morphology at 12.5 to 25 uM after 10 mins to 2 hrs by microscopic analysis; type: cell-based; conditions: hek293, 25 µM
[7] = system: Staphylococcus aureus; experiment: Antibacterial activity against methicillin-susceptible Staphylococcus aureus RF122 infected in A549 cells assessed as inhibition of bacterial invasion after 2 hrs
[8] = system: A549; experiment: Cytotoxicity against human A549 cells assessed as reduction in cell viability after 24 to 48 hrs by Presto Blue assay; type: cell-based
[9] = system: Staphylococcus aureus; experiment: Bactericidal activity against methicillin-resistant Staphylococcus aureus USA300 SF8300 after 18 to 20 hrs; type: functional; outline: as §3
[10] = system: Staphylococcus aureus; experiment: Antibacterial activity against methicillin-susceptible Staphylococcus aureus ATCC 25923 assessed as zone of inhibition at 30 ug after 18 hrs by disk diffusion method; type: functional; conditions: ATCC 25923, 18 h, read-out: DIZ
Outline: (§4)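 Disks 6 mm in diameter; a 6 mm zone means no growth inhibition. The diameters of complete-inhibition zones are averaged over at least three independent experiments and reported with standard errors.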

[11] = system: Staphylococcus aureus; experiment: Bactericidal activity against methicillin-susceptible Staphylococcus aureus ATCC 29213 after 18 to 20 hrs; type: functional; outline: as §1
[12] = system: HEK293; experiment: Cytotoxicity against human HEK293 cells assessed as reduction in cell viability after 24 to 48 hrs by […] assay
[13] = system: Staphylococcus aureus; experiment: Antibacterial activity against methicillin-susceptible Staphylococcus aureus ATCC 25923 assessed as zone of inhibition at 1 ug after 18 hrs by disk diffusion method; type: functional; conditions: ATCC 25923, 18 h, read-out: DIZ; outline: as §2
[14] = system: Staphylococcus aureus; experiment: Antibacterial activity against methicillin-resistant Staphylococcus aureus USA300 SF8300 assessed as zone of inhibition at 1 ug after 18 hrs by disk diffusion method; type: functional; conditions: USA300 SF8300, 18 h, read-out: DIZ; outline: as §2
[15] = system: Staphylococcus aureus; experiment: Antibacterial activity against methicillin-resistant Staphylococcus aureus USA300 SF8300 assessed as zone of inhibition at 10 ug after 18 hrs by disk diffusion method; type: functional; conditions: USA300 SF8300, 18 h, read-out: DIZ; outline: as §2
[16] = system: Staphylococcus aureus; experiment: Antibacterial activity against methicillin-susceptible Staphylococcus aureus ATCC 25923 assessed as zone of inhibition at 10 ug after 18 hrs by disk diffusion method; type: functional; conditions: ATCC 25923, 18 h, read-out: DIZ; outline: as §4
[17] = system: HEK293; experiment: Cytotoxicity against human HEK293 cells assessed as cells detachment at 12.5 uM after 2 hrs by microscopic analysis; type: cell-based; conditions: hek293, 2 h
[18] = system: Staphylococcus aureus; experiment: Antibacterial activity against methicillin-susceptible Staphylococcus aureus RF122 infected in A549 cells assessed as inhibition of bacterial invasion at 1.5 uM after 1 hr; type: functional, organism-based
Outline: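 Invasion assay in human epithelial A549 cells infected with S. aureus while the test compound was present. Concentrations were held below those that damage A549 cells. Both non-invading and invading bacteria were then cultured to rule out effects on bacterial growth.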

[19] = system: HEK293; experiment: Cytotoxicity against human HEK293 cells assessed as cells detachment at 50 uM after 10 mins by microscopic analysis; type: cell-based; conditions: hek293, 10 min
[20] = system: A549; experiment: Cytotoxicity against human A549 cells assessed as cells detachment at 12.5 uM after 2 hrs by microscopic analysis; type: cell-based; conditions: a549, 2 h
[21] = system: A549; experiment: Cytotoxicity against human A549 cells assessed as cells detachment at 50 uM after 10 mins by microscopic analysis; type: cell-based; conditions: a549, 10 min

Row | Structure (SMILES) | MIC [1] [µM] | zone of inhibition at 30 µg/disc [2] [mm] | MIC [3] [µM] | IC50 [8] [µM] | MBC [9] [µM] | zone of inhibition at 30 µg/disc [10] [mm] | MBC [11] [µM] | also measured
1 | CC(C)=CCc1c2c(c(O)c3c1O[C@@]14C(=C[C@H]5CC1C(C)(C)O[C@]4(C/C=C(/C)C(=O)N[C@H](C(=O)O)C(C)C)C5=O)C3=O)C=CC(C)(C)O2 | 12.5 (≈ 8.25 µg/mL) | 22.2 | 25 (≈ 16.5 µg/mL) | 29.8 | 25 (≈ 16.5 µg/mL) | 20 | 12.5 (≈ 8.25 µg/mL) | Activity [4]: Non-toxic; Activity [5]: Non-toxic; Activity [6]: Non-toxic; inhibition [7]: Dose-dependent effect; IC50 [12]: 21.8 µM
2 | CC(C)=CCc1c(O)cc(O)c2c1OC13C(=CC4CC1C(C)(C)O[C@]3(CC=C(C)C)C4=O)C2=O | 200 (≈ 92.9 µg/mL) | 7.97 | > 400 | – | > 400 | 7.86 | 200 (≈ 92.9 µg/mL) | –
3 | CC(C)=CCc1c2c(c(O)c3c1O[C@@]14C(=C[C@H]5CC1C(C)(C)O[C@]4(C/C=C(/C)C(=O)N[C@@H](CCC(N)=O)C(=O)O)C5=O)C3=O)C=CC(C)(C)O2 | – | 9.09 | – | – | – | 7.5 | – | –
4 | CC(C)=CCC[C@]1(C)C=Cc2c(O)c3c(c(CC=C(C)C)c2O1)O[C@]12C(=C[C@@H]4C[C@H]1C(C)(C)O[C@@]2(C/C=C(/C)C(=O)O)C4=O)C3=O [GAMBOGIC ACID] | 12.5 (≈ 7.86 µg/mL) | 17.3 | 25 (≈ 15.7 µg/mL) | 3.4 | 50 (≈ 31.4 µg/mL) | 16.6 | 25 (≈ 15.7 µg/mL) | IC50 [12]: 1.72 µM
5 | CC(C)=CCc1c2c(c(O)c3c1O[C@@]14C(=C[C@H]5CC1C(C)(C)O[C@]4(C/C=C(/C)C(=O)N[C@@H](CC(C)C)C(=O)O)C5=O)C3=O)C=CC(C)(C)O2 | 25 (≈ 16.8 µg/mL) | 18.3 | 25 (≈ 16.8 µg/mL) | 15.5 | 50 (≈ 33.7 µg/mL) | 16.5 | 25 (≈ 16.8 µg/mL) | –
6 | CC(C)=CCc1c2c(c(O)c3c1O[C@@]14C(=C[C@H]5CC1C(C)(C)O[C@]4(C/C=C(/C)C(=O)N[C@@H](CO)C(=O)O)C5=O)C3=O)C=CC(C)(C)O2 | – | 6.28 | – | – | – | 6.09 | – | –
7 | CC(C)=CCc1c2c(c(O)c3c1O[C@@]14C(=C[C@H]5CC1C(C)(C)O[C@]4(C/C=C(/C)C(=O)N[C@@H](CCC(=O)O)C(=O)O)C5=O)C3=O)C=CC(C)(C)O2 | – | 6 | – | – | – | 6 | – | –
8 | CC(C)=CCc1c2c(c(O)c3c1O[C@@]14C(C[C@H]5CC1C(C)(C)O[C@]4(C/C=C(\C)C=O)C5=O)C3=O)C=CC(C)(C)O2 (stereo partly specified) | – | 6 | – | – | – | 6 | – | –
9 | Cc1onc(-c2ccccc2)c1C(=O)N[C@@H]1C(=O)N2[C@@H]1SC(C)(C)[C@@H]2C(=O)O [OXACILLIN] | 0.62 (≈ 0.249 µg/mL) | – | > 19.9 | – | > 19.9 | – | 1.25 (≈ 0.502 µg/mL) | zone of inhibition at 1 µg/disc [13]: 28.9 mm; zone of inhibition at 1 µg/disc [14]: 6 mm
10 | CC1(C)S[C@@H]2[C@H](NC(=O)[C@H](N)c3ccccc3)C(=O)N2[C@H]1C(=O)O [AMPICILLIN] | 1.56 (≈ 0.545 µg/mL) | – | > 100 | – | > 100 | – | 1.56 (≈ 0.545 µg/mL) | zone of inhibition at 10 µg/disc [15]: 6 mm; zone of inhibition at 10 µg/disc [16]: 17 mm
11 | CC(C)=CCc1c2c(c(O)c3c1O[C@@]14C(=C[C@H]5CC1C(C)(C)O[C@]4(C/C=C(\C)CO)C5=O)C3=O)C=CC(C)(C)O2 | – | 8.57 | – | 2.69 | – | 7.75 | – | IC50 [12]: 0.98 µM
12 | CC(C)=CCc1c2c(c(O)c3c1O[C@@]14C(=C[C@H]5CC1C(C)(C)O[C@]4(C/C=C(/C)C(=O)N[C@@H](CCC(=O)OCc1ccccc1)C(=O)O)C5=O)C3=O)C=CC(C)(C)O2 | – | – | – | – | – | 6.53 | – | –
13 | CC(C)=CCC/C(C)=C/Cc1c(O)c(CC=C(C)C)c2c(c1O)C(=O)C1=C[C@H]3CC4C(C)(C)O[C@](CC=C(C)C)(C3=O)[C@]14O2 | – | 6 | – | – | – | 6 | – | –
14 | CC(C)=CCc1c2c(c(O)c3c1O[C@@]14C(=C[C@H]5CC1C(C)(C)O[C@]4(C/C=C(/C)C(=O)O)C5=O)C3=O)C=CC(C)(C)O2 | 12.5 (≈ 7.01 µg/mL) | 19.5 | 12.5 (≈ 7.01 µg/mL) | 3.5 | 25 (≈ 14 µg/mL) | 19.2 | 12.5 (≈ 7.01 µg/mL) | Activity [17]: Toxic; inhibition [18]: inactive; Activity [19]: Toxic; Activity [20]: Toxic; IC50 [12]: 2.33 µM; Activity [21]: Toxic
15 | CC(C)=CCc1c2c(c(O)c3c1O[C@@]14C(=C[C@H]5CC1C(C)(C)O[C@]4(CC=C(C)C)C5=O)C3=O)C=CC(C)(C)O2 | – | 6 | – | 1.42 | – | 6 | – | IC50 [12]: 0.81 µM
16 | CC(C)=CCc1c2c(c(O)c3c1O[C@@]14C(=C[C@H]5CC1C(C)(C)O[C@]4(C/C=C(/C)C(=O)N[C@@H](Cc1ccccc1)C(=O)O)C5=O)C3=O)C=CC(C)(C)O2 | 12.5 (≈ 8.85 µg/mL) | 16.3 | 25 (≈ 17.7 µg/mL) | 12.2 | 25 (≈ 17.7 µg/mL) | 17.1 | 12.5 (≈ 8.85 µg/mL) | –
17 | CC(C)=CCc1c(O)cc(O)c2c1OC13C(=CC4(C/C=C/C(C)C)CC1C(C)(C)O[C@]3(CC=C(C)C)C4=O)C2=O | – | 6 | – | – | – | 6 | – | –
18 | CC[C@H](C)[C@H](NC(=O)/C(C)=C\C[C@]12OC(C)(C)C3C[C@H](C=C4C(=O)c5c(O)c6c(c(CC=C(C)C)c5O[C@@]431)OC(C)(C)C=C6)C2=O)C(=O)O | 25 (≈ 16.8 µg/mL) | 19.4 | 25 (≈ 16.8 µg/mL) | 24.5 | 50 (≈ 33.7 µg/mL) | 15.9 | 25 (≈ 16.8 µg/mL) | –
19 | CC(C)=CCc1c2c(c(O)c3c1O[C@@]14C(=C[C@H]5CC1C(C)(C)O[C@]4(C/C=C(/C)C(=O)N[C@@H](CCC(=O)NC(c1ccccc1)(c1ccccc1)c1ccccc1)C(=O)O)C5=O)C3=O)C=CC(C)(C)O2 | – | 8.21 | – | – | – | 6.89 | – | –
20 | CSCC[C@H](NC(=O)/C(C)=C\C[C@]12OC(C)(C)C3C[C@H](C=C4C(=O)c5c(O)c6c(c(CC=C(C)C)c5O[C@@]431)OC(C)(C)C=C6)C2=O)C(=O)O | – | 9.53 | – | – | – | 7.09 | – | –
21 | COC(=O)/C(C)=C\C[C@]12OC(C)(C)C3C[C@H](C=C4C(=O)c5c(O)c6c(c(CC=C(C)C)c5O[C@@]431)OC(C)(C)C=C6)C2=O | – | 6 | – | – | – | 6 | – | –
22 | CC(C)=CCc1c2c(c(O)c3c1O[C@@]14C(=C[C@H]5CC1C(C)(C)O[C@]4(C/C=C(/C)C(=O)N1CCC[C@H]1C(=O)O)C5=O)C3=O)C=CC(C)(C)O2 | 50 (≈ 32.9 µg/mL) | 15.9 | 100 (≈ 65.8 µg/mL) | 21.1 | > 100 | 13.1 | 100 (≈ 65.8 µg/mL) | –
